The text below walks through data of ChEMBL document CHEMBL4765368, “Structure guided design and synthesis of furyl thiazolidinedione derivatives as inhibitors of GLUT 1 and GLUT 4, and evaluation of their anti-leukemic potential” (Eur J Med Chem, 2020).

Calls of active or inactive are those of the source. No cut-off for these calls is given here.

The target in data set [1] is T1, Solute carrier family 2, facilitated glucose transporter member 1 (Homo sapiens) (UniProt P11166).
T1 sequence (whole entry): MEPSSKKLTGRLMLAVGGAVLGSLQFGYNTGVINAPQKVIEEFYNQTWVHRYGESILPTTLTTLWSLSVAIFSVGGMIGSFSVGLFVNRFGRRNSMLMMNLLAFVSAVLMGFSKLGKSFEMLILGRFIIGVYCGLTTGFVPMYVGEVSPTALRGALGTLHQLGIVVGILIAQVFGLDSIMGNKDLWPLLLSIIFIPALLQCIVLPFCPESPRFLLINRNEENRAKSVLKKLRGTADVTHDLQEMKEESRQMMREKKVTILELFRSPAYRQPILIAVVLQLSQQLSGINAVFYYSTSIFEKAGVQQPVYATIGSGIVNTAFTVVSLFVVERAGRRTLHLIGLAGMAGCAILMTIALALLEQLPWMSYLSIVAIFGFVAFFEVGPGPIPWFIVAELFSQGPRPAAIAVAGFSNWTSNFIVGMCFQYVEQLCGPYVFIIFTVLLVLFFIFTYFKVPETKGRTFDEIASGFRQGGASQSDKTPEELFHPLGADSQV
Kind of data set: Inhibition of transport activity of human GLUT1 expressed in hexose transporter deficient VW4000fgy1 yeast cells assessed as reduction in transporter-mediated [14C]-hexose uptake into cells by measuring relative activity at 100 uM measured after 10 mins by scintillation counting method relative to control. On the set-up: scale not given: the % may be the effect or the level left. The data set is classed as cell-based. In a few lines:
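The hxt0 yeast strain expressing one human GLUT was grown at 30 °C and resuspended in PBS pH 7.4 at OD600 ~10. Uptake was started with 14C-glucose at 5 mM final (GLUT1, GLUT4) or 14C-fructose at 10 mM final (GLUT5). It was quenched after 10 min with ice-cold 0.1 M KPi/0.1 M LiCl pH 5.5, filtered and counted by scintillation. Compound at 100 μM with 1% DMSO; DMSO control and phloretin 200 μM (GLUT1/4) or MSNBA 100 μM (GLUT5) as references. Triplicates.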

In data set [2] the target is T1, Solute carrier family 2, facilitated glucose transporter member 1 (Homo sapiens). Kind of data set: Inhibition of GLUT1 in human CCRF-CEM cells assessed as upregulation of GRP78 expression at 10 uM measured after 6 hrs by Western blot analysis. The data set is classed as cell-based. In a few lines: (§1)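 CEM cells were treated with 10 µM for 6 h. Untreated cells were the negative control and staurosporine the positive control. Cells were washed with cold PBS, lysed in Laemmli buffer with protease inhibitors, sonicated and quantified. Blots were blocked 45 min in PBS-Tween-5% milk, with primary antibody 3 h and secondary 1 h at room temperature.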

For data set [3], the system named is CCRF-CEM. Description: Cell cycle arrest in human CCRF-CEM cells assessed as increase in accumulation at sub-G0/G1 phase measured after 72 hrs by NIM-DAPI staining based flow cytometry. Format: functional. In a few lines:
(§2)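 An asynchronous CEM culture was seeded at 100,000 cells/well in 1 mL complete RPMI and exposed to 10, 25 or 50 μM for 72 h. Controls were untreated cells, DMSO and hydrogen peroxide. Cells were pelleted at 262 g, resuspended, and stained with NIM-DAPI, which permeabilizes and stains DNA in one step. About 100,000 events per sample were read by flow cytometry. Triplicates.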

The test system of a further data set is MDA-MB-231. Description: Cytotoxicity against human MDA-MB-231 cells assessed as reduction in cell viability measured after 48 hrs by Hoechst 33342/propidium iodide staining based imaging analysis. The data set is classed as functional. In a few lines:
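Cells were seeded at 10,000 per well (HS-27 at 3,000) in 10% FBS RPMI (leukemic lines) or DMEM (MDA-MB-231, HS-27). Compound in DMSO (1% v/v final) at 0.5–100 µM for 48 h. Hoechst 33342 and PI were added 2 h before automated imaging; dead cells were co-stained. Quadruplicates. CC50 was taken by linear interpolation between the two concentrations nearest 50% death.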

Data set [4] has as its system CCRF-CEM. Description: Antitumor activity against human CCRF-CEM cells xenografted in SCID mouse assessed as reduction in tumor growth at 50 mg/kg, ip administered daily for 5 days with 2 days interval for 18 days. The data set is classed as functional, organism-based. The note with it: time 18.0 day. In a few lines:
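SCID mice aged 8-10 weeks, in individually ventilated cages on a 12 h light/dark cycle, autoclaved pellets and water ad libitum. 1×10^5 CEM cells were injected on the back to form palpable tumors, which were minced and regrafted. Compound given 50 mg/kg i.p. on days 1-5, 8-12 and 15-18. Saline vehicle group; doxorubicin 20 mg/kg i.p. reference group. n=6 per group. Tumor volume by caliper every two days as (width)² x length/2.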

In data set [5] the test system is CCRF-CEM. Kind of data set: Cell cycle arrest in human CCRF-CEM cells assessed as decrease in accumulation at G0/G1 phase measured after 72 hrs by NIM-DAPI staining based flow cytometry. The data set is classed as functional. In a few lines:
as §2

Data set [6] is described as follows: Cytotoxicity against human WBC assessed as reduction in cell viability measured after 48 hrs by MTT assay. Format: tissue-based. In a few lines:
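WBCs were isolated from donor blood by HiSep density centrifugation, followed by RBC lysis and PBS washes, and held overnight at 37 °C with 5% CO2. Compound at 2.5–100 μM for 48 h. After two PBS washes, MTT was added for 4 h at 37 °C, formazan was dissolved in DMSO, and absorbance was read at 570 nm. IC50 taken from the dose-response curve.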

Data set [7] concerns CCRF-CEM. Kind of data set: Cell cycle arrest in human CCRF-CEM cells assessed as decrease in accumulation at S phase measured after 72 hrs by NIM-DAPI staining based flow cytometry. Format: functional. In a few lines: as §2
Data set [8] can be described thus: Toxicity in SCID mouse assessed as distress at 1000 mg/kg, ip administered as single dose measured within 6 hrs. The data set is classed as organism-based. The conditions noted are these: in vivo.
Data set [9] concerns CCRF-CEM. Description: Induction of apoptosis in human CCRF-CEM cells assessed as activation of caspase 3 at 10 uM measured after 6 hrs by Western blot analysis. Format: functional, cell-based. In a few lines:
as §1

The nature of data set [10]: Toxicity in SCID mouse assessed as distress at 1000 mg/kg, ip administered as single dose. Format: organism-based. The conditions noted are these: in vivo.
The test system of data set [11] is CCRF-CEM. Kind of data set: Induction of apoptosis in human CCRF-CEM cells assessed as late apoptotic cells at CC50 measured after 24 hrs by AnnexinV-FITC/propidium iodide staining based flow cytometry analysis relative to control. Format: functional. In a few lines:
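CCRF-CEM cells in RPMI with 10% FBS were seeded in 24-well plates, incubated overnight, given fresh medium, then treated for 24 h. Cells were PBS-washed, spun at 500 g for 5 min at 4 °C, and resuspended in ice-cold binding buffer. They were stained with annexin V-FITC and PI for 15 min on ice in the dark, then read by flow cytometry. Untreated cells were the negative control; triplicates.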

Data set [12] addresses T1, Solute carrier family 2, facilitated glucose transporter member 1 (Homo sapiens). Description: Inhibition of GLUT1 in human CCRF-CEM cells assessed as decrease in CDK2 phosphorylation at 10 uM measured after 6 hrs by Western blot analysis. Format: cell-based. In a few lines:
as §1

A short description of data set [13]: Toxicity in SCID mouse assessed as death at 500 mg/kg, ip administered as single dose. Format: organism-based. The note with it: in vivo. In a few lines: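 SCID mice aged 8–10 weeks were kept in individually ventilated cages on a 12 h light/dark cycle with autoclaved pellets and water ad libitum.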

In the case of `O=C(CN1C(=O)S/C(=C/c2ccco2)C1=O)Nc1ccc(Cl)c(Cl)c1`, in [1], the Activity came to 30%.
As to `O=C(CN1C(=O)S/C(=C/c2ccco2)C1=O)Nc1nc2ccccc2s1`, the inhibition entry in [2] and in data set [12] was “Active” each time. The Activity entry in the data set on CCRF-CEM [3] was “Dose-dependent effect”; in the data set with CCRF-CEM [5], “Dose-dependent effect”; with CCRF-CEM [7], “Dose-dependent effect”; in data set [8] it was “Non-Toxic”; in [10], “Toxic”; in the data set with CCRF-CEM [11], 55.87%. Moreover, the Activity entry in data set [13] is “Non-Toxic”. For the same molecule, the CC50 in the data set on MDA-MB-231 came out at 45.1 µM. In addition, the result in the data set on CCRF-CEM [4] and with CCRF-CEM [9] was Active. Further, in [6], the IC50 is 187 µM.
